One molecule from ChEMBL document CHEMBL4043093, “2-Oxo-3, 4-dihydropyrimido[4, 5-d]pyrimidinyl derivatives as new irreversible pan fibroblast growth factor receptor (FGFR) inhibitors” (Eur J Med Chem, 2017) can be followed below.

The target in assay [1] is Rhodopsin kinase GRK7 (Homo sapiens) (UniProt Q8WTQ7). The assay can be described thus: Inhibition of wild-type human full length GRK7 (M1 to L553 residues) expressed in HEK293 cells assessed as residual activity at 1000 nM after 30 mins by Kinomescan method relative to control. The assay is classed as cell-based. The essentials:
(§1)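 Single-concentration screen at 1 µM across a 456-kinase KINOMEscan panel. The read-out is Percent Control for each kinase.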

The target in assay [2] is Insulin receptor-related protein (Homo sapiens) (UniProt P14616). In words: Inhibition of wild-type human partial length INSRR (R950 to E1278 residues) expressed in Escherichia coli BL21 assessed as residual activity at 1000 nM after 30 mins by Kinomescan method relative to control.
Assay [3] deals with Tyrosine-protein kinase CSK (Homo sapiens) (UniProt P41240). The assay can be described thus: Inhibition of wild-type human full length CSK (M1 to L450 residues) expressed in Escherichia coli BL21 assessed as residual activity at 1000 nM after 30 mins by Kinomescan method relative to control. The essentials:
(§2)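 Single-point screen at a fixed 1 µM, run within a 456-kinase DiscoveRx KINOMEscan panel. Each kinase's read-out is Percent Control, i.e. signal relative to a control without compound. Hits were scored by a Percent Control < 35 cut-off, and an S(35) selectivity score was calculated across the non-mutant kinases.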

In assay [4] the target is Tyrosine-protein kinase Mer (Homo sapiens) (UniProt Q12866). In words: Inhibition of wild-type human partial length MERTK (R557 to L884 residues) expressed in Escherichia coli BL21 assessed as residual activity at 1000 nM after 30 mins by Kinomescan method relative to control.
Assay [5] relates to Phosphatidylinositol 4,5-bisphosphate 3-kinase catalytic subunit alpha isoform (Homo sapiens), P42336 [M1043I]. In words: Inhibition of human partial length PIK3CA M1043I mutant (R108 to N1068 residues) expressed in HEK293 cells assessed as residual activity at 1000 nM after 30 mins by Kinomescan method relative to control. In kind it is cell-based. The method in brief: as §2

Assay [6] has as its target Receptor-type tyrosine-protein kinase FLT3 (Homo sapiens) (UniProt P36888). In words: Inhibition of wild-type human partial length FLT3 (V592 to Y969 residues) expressed in Escherichia coli BL21 assessed as residual activity at 1000 nM after 30 mins by Kinomescan method relative to control.
In assay [7] the target is Cyclin-dependent kinase 15 (Homo sapiens) (UniProt Q96Q40). The assay can be described thus: Inhibition of wild-type human full length PFTAIRE2 (M1 to W384 residues) expressed in Escherichia coli BL21 assessed as residual activity at 1000 nM after 30 mins by Kinomescan method relative to control. The essentials: as §1
Assay [8] concerns the target Activin receptor type-2A (Homo sapiens) (UniProt P27037). The assay can be described thus: Inhibition of wild-type human ACVR2A (V171 to T499 residues) expressed in Escherichia coli BL21 assessed as residual activity at 1000 nM after 30 mins by Kinomescan method relative to control. The method in brief: as §2
For assay [9], the target named is Testis-specific serine/threonine-protein kinase 3 (Homo sapiens) (UniProt Q96PN8). In words: Inhibition of wild-type human full length TSSK3 (M1 to T268 residues) expressed in HEK293 cells assessed as residual activity at 1000 nM after 30 mins by Kinomescan method relative to control. In kind it is cell-based.
The test system of assay [10] is Mast/stem cell growth factor receptor Kit (Homo sapiens), P10721 [A829P]. In words: Inhibition of human partial length KIT A829P mutant (I571 to D952 residues) expressed in HEK293 cells assessed as residual activity at 1000 nM after 30 mins by Kinomescan method relative to control. In kind it is cell-based. The method in brief: (§3)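 KINOMEscan binding panel of 456 kinases, with the test compound at a single concentration of 1 µM. Read-out is Percent Control.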

Assay [11] deals with Serine/threonine-protein kinase B-raf (Homo sapiens) (UniProt P15056). The assay can be described thus: Inhibition of wild-type human partial length BRAF (S429 to E741 residues) expressed in HEK293 cells assessed as residual activity at 1000 nM after 30 mins by Kinomescan method relative to control. The assay is classed as cell-based.
The target of assay [12] is Mitogen-activated protein kinase kinase kinase 3 (Homo sapiens) (UniProt Q99759). In words: Inhibition of wild-type human partial length MAP3K3 (E320 to Y626 residues) expressed in HEK293 cells assessed as residual activity at 1000 nM after 30 mins by Kinomescan method relative to control. The assay is classed as cell-based.
The target of assay [13] is Ephrin type-A receptor 1 (Homo sapiens) (UniProt P21709). In words: Inhibition of wild-type human partial length EPHA1 (V588 to I913 residues) expressed in Escherichia coli BL21 assessed as residual activity at 1000 nM after 30 mins by Kinomescan method relative to control.
In assay [14] the test system is Hepatocyte growth factor receptor (Homo sapiens), P08581 [M1250T]. The assay can be described thus: Inhibition of human partial length MET M1250T mutant (D1010 to S1367 residues) expressed in Escherichia coli BL21 assessed as residual activity at 1000 nM after 30 mins by Kinomescan method relative to control. The method in brief: as §3
Assay [15] concerns the target Mitogen-activated protein kinase kinase kinase kinase 2 (Homo sapiens) (UniProt Q12851). The assay can be described thus: Inhibition of wild-type human partial length MAP4K2 (M1 to G318 residues) expressed in HEK293 cells assessed as residual activity at 1000 nM after 30 mins by Kinomescan method relative to control. In kind it is cell-based.
Assay [16] concerns the target Calcium/calmodulin-dependent protein kinase type 1D (Homo sapiens) (UniProt Q8IU85). The assay can be described thus: Inhibition of wild-type human partial length CAMK1D (M1 to K299 residues) expressed in Escherichia coli BL21 assessed as residual activity at 1000 nM after 30 mins by Kinomescan method relative to control.
Assay [17] deals with AP2-associated protein kinase 1 (Homo sapiens) (UniProt Q2M2I8). In words: Inhibition of human wild-type AAK1 (G25 to L333 residues) expressed in Escherichia coli BL21 assessed as residual activity at 1000 nM after 30 mins by Kinomescan method relative to control. The method in brief: as §2
Assay [18] has as its target Receptor-interacting serine/threonine-protein kinase 1 (Homo sapiens) (UniProt Q13546). The assay can be described thus: Inhibition of wild-type human partial length RIPK1 (M1 to K305 residues) expressed in Escherichia coli BL21 assessed as residual activity at 1000 nM after 30 mins by Kinomescan method relative to control.
Assay [19] addresses Phosphatidylinositol 4-kinase beta (Homo sapiens) (UniProt Q9UBF8). The assay can be described thus: Inhibition of wild-type human full length PIK4CB (M1 to M828 residues) expressed in HEK293 cells assessed as residual activity at 1000 nM after 30 mins by Kinomescan method relative to control. The assay is classed as cell-based. The method in brief:
as §1

Assay [20] deals with Homeodomain-interacting protein kinase 4 (Homo sapiens) (UniProt Q8NE63). The assay can be described thus: Inhibition of wild-type human partial length HIPK4 (M1 to V384 residues) expressed in Escherichia coli BL21 assessed as residual activity at 1000 nM after 30 mins by Kinomescan method relative to control.
The subject of assay [21] is Phosphatidylinositol 4,5-bisphosphate 3-kinase catalytic subunit alpha isoform (Homo sapiens), P42336 [E545A]. The assay can be described thus: Inhibition of human partial length PIK3CA E545A mutant (R108 to N1068 residues) expressed in HEK293 cells assessed as residual activity at 1000 nM after 30 mins by Kinomescan method relative to control. In kind it is cell-based. The method in brief: as §3

Sequence of Insulin receptor-related protein (Homo sapiens) (P14616 27-742 limits assumed): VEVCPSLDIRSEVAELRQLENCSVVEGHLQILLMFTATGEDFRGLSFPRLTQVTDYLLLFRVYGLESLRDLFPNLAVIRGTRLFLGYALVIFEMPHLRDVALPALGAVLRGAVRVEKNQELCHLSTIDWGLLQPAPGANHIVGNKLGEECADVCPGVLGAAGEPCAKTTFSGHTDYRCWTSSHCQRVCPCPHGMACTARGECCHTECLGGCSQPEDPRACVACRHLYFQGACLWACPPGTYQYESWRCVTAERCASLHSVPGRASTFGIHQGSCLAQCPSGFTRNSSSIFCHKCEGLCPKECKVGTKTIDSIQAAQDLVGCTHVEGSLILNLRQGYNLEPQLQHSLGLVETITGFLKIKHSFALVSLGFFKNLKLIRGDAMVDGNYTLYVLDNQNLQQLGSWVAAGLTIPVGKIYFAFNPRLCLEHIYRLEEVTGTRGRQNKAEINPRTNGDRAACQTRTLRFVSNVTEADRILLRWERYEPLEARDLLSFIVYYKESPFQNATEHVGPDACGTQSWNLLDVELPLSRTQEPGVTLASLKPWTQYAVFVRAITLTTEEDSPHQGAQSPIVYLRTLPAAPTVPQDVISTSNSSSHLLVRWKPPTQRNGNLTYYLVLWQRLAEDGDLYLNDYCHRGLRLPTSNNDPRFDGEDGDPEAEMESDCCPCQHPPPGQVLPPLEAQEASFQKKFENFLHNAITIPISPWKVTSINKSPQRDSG
Sequence of Insulin receptor-related protein (Homo sapiens) (P14616 747-1297 limits assumed): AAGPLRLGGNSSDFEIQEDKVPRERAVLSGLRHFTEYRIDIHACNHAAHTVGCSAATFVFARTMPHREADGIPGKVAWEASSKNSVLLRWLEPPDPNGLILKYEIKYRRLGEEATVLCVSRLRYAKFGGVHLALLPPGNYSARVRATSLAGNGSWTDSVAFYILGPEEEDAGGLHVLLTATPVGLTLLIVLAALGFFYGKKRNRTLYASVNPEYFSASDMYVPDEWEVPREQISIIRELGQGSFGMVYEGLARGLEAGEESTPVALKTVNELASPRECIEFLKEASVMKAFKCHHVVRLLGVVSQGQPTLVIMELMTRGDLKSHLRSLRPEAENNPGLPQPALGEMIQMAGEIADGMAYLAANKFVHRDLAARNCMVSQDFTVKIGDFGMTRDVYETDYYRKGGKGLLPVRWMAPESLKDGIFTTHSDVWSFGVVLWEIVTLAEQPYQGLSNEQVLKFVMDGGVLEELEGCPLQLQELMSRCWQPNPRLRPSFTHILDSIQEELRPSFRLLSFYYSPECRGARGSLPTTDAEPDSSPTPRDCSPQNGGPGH
Sequence of Tyrosine-protein kinase CSK (Homo sapiens) (P41240 2-450 limits assumed): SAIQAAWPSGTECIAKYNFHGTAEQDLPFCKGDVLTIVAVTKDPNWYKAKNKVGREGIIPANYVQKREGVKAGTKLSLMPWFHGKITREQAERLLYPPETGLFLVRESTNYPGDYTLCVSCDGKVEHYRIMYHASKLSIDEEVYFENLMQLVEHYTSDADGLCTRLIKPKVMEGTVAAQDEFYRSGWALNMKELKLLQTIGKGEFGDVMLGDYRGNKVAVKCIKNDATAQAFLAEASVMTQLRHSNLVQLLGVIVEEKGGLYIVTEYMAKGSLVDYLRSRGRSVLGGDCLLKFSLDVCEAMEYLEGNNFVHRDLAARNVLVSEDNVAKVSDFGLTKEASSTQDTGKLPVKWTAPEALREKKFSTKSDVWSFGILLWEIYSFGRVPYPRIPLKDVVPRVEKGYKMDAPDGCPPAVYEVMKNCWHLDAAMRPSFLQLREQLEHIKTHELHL
Sequence of Calcium/calmodulin-dependent protein kinase type 1D (Homo sapiens) (Q8IU85 whole entry, looked up, the tested form may be a part): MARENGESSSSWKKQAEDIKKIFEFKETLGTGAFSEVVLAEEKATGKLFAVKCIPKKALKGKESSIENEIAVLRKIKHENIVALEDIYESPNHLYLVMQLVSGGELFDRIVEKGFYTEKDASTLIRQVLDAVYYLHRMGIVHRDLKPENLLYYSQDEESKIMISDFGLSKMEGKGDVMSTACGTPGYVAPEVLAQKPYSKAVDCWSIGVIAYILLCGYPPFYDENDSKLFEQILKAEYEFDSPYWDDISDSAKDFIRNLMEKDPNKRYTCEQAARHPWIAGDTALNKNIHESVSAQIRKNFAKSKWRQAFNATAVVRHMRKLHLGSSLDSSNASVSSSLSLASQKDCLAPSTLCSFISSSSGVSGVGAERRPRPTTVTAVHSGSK
Sequence of Receptor-interacting serine/threonine-protein kinase 1 (Homo sapiens) (Q13546 whole entry, the tested form may be a part): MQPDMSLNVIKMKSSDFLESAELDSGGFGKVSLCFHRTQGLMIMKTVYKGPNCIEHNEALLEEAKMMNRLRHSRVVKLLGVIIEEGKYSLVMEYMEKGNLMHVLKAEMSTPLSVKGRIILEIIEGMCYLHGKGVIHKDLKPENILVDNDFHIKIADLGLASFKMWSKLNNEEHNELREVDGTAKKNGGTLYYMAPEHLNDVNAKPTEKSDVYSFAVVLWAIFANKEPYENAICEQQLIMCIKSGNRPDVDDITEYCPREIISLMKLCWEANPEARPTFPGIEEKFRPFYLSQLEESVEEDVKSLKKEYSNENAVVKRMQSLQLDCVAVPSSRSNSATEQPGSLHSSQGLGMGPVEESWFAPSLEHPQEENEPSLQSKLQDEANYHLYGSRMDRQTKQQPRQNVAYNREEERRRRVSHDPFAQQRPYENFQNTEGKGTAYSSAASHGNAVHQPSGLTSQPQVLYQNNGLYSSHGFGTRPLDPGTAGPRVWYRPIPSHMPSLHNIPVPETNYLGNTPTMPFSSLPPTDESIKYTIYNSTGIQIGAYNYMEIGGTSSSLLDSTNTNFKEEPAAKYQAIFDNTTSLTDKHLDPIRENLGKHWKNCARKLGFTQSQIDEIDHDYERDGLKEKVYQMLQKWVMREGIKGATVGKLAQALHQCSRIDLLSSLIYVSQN
Sequence of Activin receptor type-2A (Homo sapiens) (P27037 whole entry, the tested form may be a part): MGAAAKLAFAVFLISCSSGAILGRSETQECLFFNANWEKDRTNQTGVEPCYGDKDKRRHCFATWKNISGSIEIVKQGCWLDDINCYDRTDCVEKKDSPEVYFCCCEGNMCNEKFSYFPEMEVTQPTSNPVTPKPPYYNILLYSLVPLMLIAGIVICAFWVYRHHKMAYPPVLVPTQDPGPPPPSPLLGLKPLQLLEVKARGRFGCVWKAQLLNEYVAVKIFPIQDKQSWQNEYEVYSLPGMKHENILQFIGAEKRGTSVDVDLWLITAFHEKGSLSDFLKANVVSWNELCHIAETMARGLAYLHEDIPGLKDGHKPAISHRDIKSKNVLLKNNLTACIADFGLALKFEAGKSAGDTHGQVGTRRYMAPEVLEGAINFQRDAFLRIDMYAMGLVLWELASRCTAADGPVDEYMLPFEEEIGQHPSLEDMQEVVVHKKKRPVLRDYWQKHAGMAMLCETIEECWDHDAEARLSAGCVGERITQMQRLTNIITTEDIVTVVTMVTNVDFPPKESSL
Sequence of Testis-specific serine/threonine-protein kinase 3 (Homo sapiens) (Q96PN8 whole entry, the tested form may be a part): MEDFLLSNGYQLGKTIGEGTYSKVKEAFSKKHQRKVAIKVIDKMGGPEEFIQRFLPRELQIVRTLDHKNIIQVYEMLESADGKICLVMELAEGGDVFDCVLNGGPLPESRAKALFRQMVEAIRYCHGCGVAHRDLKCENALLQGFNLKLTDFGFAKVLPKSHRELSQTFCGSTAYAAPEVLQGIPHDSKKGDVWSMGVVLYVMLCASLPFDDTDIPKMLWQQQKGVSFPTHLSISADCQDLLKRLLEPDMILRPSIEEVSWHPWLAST
Sequence of Serine/threonine-protein kinase B-raf (Homo sapiens) (P15056 whole entry, the tested form may be a part): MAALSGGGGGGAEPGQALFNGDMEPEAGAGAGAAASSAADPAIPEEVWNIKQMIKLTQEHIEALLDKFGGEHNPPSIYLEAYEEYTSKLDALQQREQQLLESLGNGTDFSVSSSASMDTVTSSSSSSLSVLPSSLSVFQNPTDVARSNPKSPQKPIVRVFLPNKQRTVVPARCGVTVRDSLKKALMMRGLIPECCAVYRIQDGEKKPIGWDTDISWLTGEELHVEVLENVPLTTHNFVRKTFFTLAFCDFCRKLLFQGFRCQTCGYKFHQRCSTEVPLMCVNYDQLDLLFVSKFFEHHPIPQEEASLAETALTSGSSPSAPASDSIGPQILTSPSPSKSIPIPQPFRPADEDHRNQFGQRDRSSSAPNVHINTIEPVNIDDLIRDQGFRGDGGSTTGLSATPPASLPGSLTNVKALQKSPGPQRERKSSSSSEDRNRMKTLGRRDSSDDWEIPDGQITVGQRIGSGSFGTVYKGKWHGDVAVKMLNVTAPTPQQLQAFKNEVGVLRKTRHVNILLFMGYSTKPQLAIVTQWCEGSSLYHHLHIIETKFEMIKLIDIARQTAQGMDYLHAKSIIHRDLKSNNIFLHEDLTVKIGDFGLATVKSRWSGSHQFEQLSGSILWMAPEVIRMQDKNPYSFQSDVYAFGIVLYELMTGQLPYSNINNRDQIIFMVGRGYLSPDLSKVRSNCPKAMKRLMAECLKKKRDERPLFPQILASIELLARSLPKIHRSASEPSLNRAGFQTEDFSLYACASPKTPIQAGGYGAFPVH
Sequence of Mitogen-activated protein kinase kinase kinase 3 (Homo sapiens) (Q99759 whole entry, the tested form may be a part): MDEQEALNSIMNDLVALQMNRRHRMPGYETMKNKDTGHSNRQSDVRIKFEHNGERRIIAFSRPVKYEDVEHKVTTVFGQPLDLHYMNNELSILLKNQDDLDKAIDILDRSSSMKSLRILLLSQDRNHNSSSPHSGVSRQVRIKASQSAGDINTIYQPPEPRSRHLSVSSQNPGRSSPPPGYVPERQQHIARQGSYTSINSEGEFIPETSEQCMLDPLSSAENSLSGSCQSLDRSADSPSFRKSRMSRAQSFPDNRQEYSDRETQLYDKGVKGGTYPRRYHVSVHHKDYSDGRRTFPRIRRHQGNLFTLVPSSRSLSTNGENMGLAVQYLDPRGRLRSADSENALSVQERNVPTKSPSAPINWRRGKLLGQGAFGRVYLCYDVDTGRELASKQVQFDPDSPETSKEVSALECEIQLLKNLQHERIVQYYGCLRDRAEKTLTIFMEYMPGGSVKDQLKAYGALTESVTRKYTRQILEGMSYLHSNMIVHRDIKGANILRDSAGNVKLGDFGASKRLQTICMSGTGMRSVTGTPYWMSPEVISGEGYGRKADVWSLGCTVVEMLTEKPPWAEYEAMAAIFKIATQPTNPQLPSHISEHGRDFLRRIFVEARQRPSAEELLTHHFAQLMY

`COc1cc(OC)c(Cl)c(N2Cc3cnc(Nc4ccc(F)cc4)nc3N(C3CCN(C(=O)/C=C/CN(C)C)CC3)C2=O)c1Cl`: the Activity turned out to be 99% in assay [1]; 52% in [2]; 100% in assay [3]; 85% in assay [4]; 95% in assay [5]; 96% in [6]. Besides, the Activity in assay [7] turned out to be 100%; in assay [8], 99%; in assay [9], 100%; in assay [10], 30%; in assay [11] it was 100%; in [12] it was 1.9%. The Activity in [13] is 82%; in assay [14], 100%; in assay [15], 100%; in assay [16], 87%; in [17], 100%; in [18], 100%. Further, the Activity in assay [19] is 96%; in assay [20], 99%; in assay [21], 90%.
